Data reported in ChEMBL document CHEMBL2434965, “Lead optimization of an acylhydrazone scaffold possessing antiviral activity against Lassa virus” (Bioorg Med Chem Lett, 2013).
Activity calls are given as the source filed them. The rule behind the calls is not given here.

test system: Tacaribe virus; experiment: Antiviral activity against Tacaribe virus pseudotype containing viral envelope; assay type: functional, organism-based; conditions: Mammarenavirus tacaribeense
In short: (§1)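 Lentivirus-based pseudotypes bearing arenavirus envelope glycoprotein. Each run used three or four replicates per concentration, typically 7 to 14 concentrations spaced 0.25 to 0.7 log apart, up to 50 µM. EC50 per experiment came from a four-parameter one-site dose-response fit. Values across experiments were averaged as geometric means, with relative standard error given as SD/√n relative to the mean.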

SMILES	EC50 [nM]
C/C(=N\NC(=O)[C@@H]1C[C@H]1c1ccccc1)c1ccc(NC(=O)c2ccco2)cc1	630

test system: Guanarito virus; experiment: Antiviral activity against Guanarito virus pseudotype containing viral envelope; assay type: functional; conditions: Mammarenavirus guanaritoense; in short: as §1

SMILES	EC50 [nM]
C/C(=N\NC(=O)[C@@H]1C[C@H]1c1ccccc1)c1ccc(NC(=O)c2ccco2)cc1	120

test system: Sabia virus; experiment: Antiviral activity against Sabia virus pseudotype containing viral envelope; assay type: functional; conditions: not given; in short: as §1

SMILES	EC50 [nM]
C/C(=N\NC(=O)[C@@H]1C[C@H]1c1ccccc1)c1ccc(NC(=O)c2ccco2)cc1	130

test system: Junin virus; experiment: Antiviral activity against Junin virus pseudotype containing viral envelope; assay type: functional, organism-based; conditions: Mammarenavirus juninense; in short: as §1

SMILES	EC50 [nM]
C/C(=N\NC(=O)[C@@H]1C[C@H]1c1ccccc1)c1ccc(NC(=O)c2ccco2)cc1	800

test system: Machupo mammarenavirus; experiment: Antiviral activity against Machupo virus pseudotype containing viral envelope; assay type: functional; conditions: Mammarenavirus machupoense; in short: as §1

SMILES	EC50 [nM]
C/C(=N\NC(=O)[C@@H]1C[C@H]1c1ccccc1)c1ccc(NC(=O)c2ccco2)cc1	730

test system: Lassa virus; experiment: Antiviral activity against Lassa virus by plaque reduction assay; assay type: functional, organism-based; conditions: Mammarenavirus lassaense

SMILES	Activity
C/C(=N\NC(=O)[C@@H]1C[C@H]1c1ccccc1)c1ccc(NC(=O)c2ccco2)cc1	Active

test system: Lassa virus; experiment: Antiviral activity against Lassa virus pseudotype containing envelope glycoprotein incorporated in lentivirus infected in human 293T/17 cells by luciferase reporter gene assay; assay type: functional, organism-based; conditions: Mammarenavirus lassaense, HEK-293T; in short: as §1

SMILES	EC50 [nM]
C/C(=N\NC(=O)[C@@H]1C[C@H]1c1ccccc1)c1ccc(C)cc1 (relative stereo)	9
C/C(=N\NC(=O)[C@@H]1C[C@H]1c1ccccc1)c1ccc(O)cc1 (relative stereo)	2.3
C/C(=N\NC(=O)[C@@H]1C[C@H]1c1ccccc1)c1ccc(Cl)c(Cl)c1 (relative stereo)	72
C/C(=N\NC(=O)[C@@H]1C[C@H]1c1ccccc1)c1cccc(Br)c1 (relative stereo)	56
C/C(=N\NC(=O)[C@@H]1C[C@H]1c1ccccc1)c1ccc(C)cc1C (relative stereo)	170
C/C(=N\NC(=O)[C@@H]1C[C@H]1c1ccccc1)c1ccc(NC(=O)C2CC2)cc1 (relative stereo)	2.1
C/C(=N\NC(=O)[C@H]1C[C@@H]1c1ccccc1)c1ccc(NC(=O)c2ccco2)cc1 (relative stereo)	0.34
C/C(=N\NC(=O)[C@@H]1C[C@H]1c1ccccc1)c1ccc([N+](=O)[O-])cc1 (relative stereo)	62
C/C(=N\NC(=O)[C@@H]1C[C@H]1c1ccccc1)c1ccc(NC(=O)c2ccc(Cl)s2)cc1 (relative stereo)	0.95
C/C(=N\NC(=O)[C@@H]1C[C@H]1c1ccccc1)c1cccc(NC(=O)c2cccs2)c1 (relative stereo)	6300
C/C(=N\NC(=O)[C@@H]1C[C@H]1c1ccccc1)c1ccc(Cl)cc1 (relative stereo)	20
COc1cccc(/C(C)=N/NC(=O)[C@@H]2C[C@H]2c2ccccc2)c1 (relative stereo)	42
CC(=O)Nc1ccc(/C(C)=N/NC(=O)[C@@H]2C[C@H]2c2ccccc2)cc1 (relative stereo)	2.6
C/C(=N\NC(=O)[C@@H]1C[C@H]1c1ccccc1)c1ccc(C2CCCCC2)cc1 (relative stereo)	24
C/C(=N\NC(=O)[C@@H]1C[C@H]1c1ccc(C(C)(C)C)cc1)c1ccc(F)cc1 (relative stereo)	16
C/C(=N\NC(=O)[C@@H]1C[C@H]1c1ccccc1)c1cccc(C)c1C (relative stereo)	800
C/C(=N\NC(=O)[C@@H]1C[C@H]1c1ccccc1)c1ccccc1O (relative stereo)	570

SMILES	EC50 [nM]
C/C(=N\NC(=O)[C@@H]1C[C@H]1c1ccccc1)c1ccc(NC(=O)c2ccco2)cc1	0.34
C/C(=N\NC(=O)[C@@H]1C[C@H]1c1ccccc1)c1cccc(C)c1 (relative stereo)	58
C/C(=N\NC(=O)[C@@H]1C[C@H]1c1ccccc1)c1ccccc1Cl (relative stereo)	320
C/C(=N\NC(=O)[C@@H]1C[C@H]1c1ccccc1)c1ccc(C)c(C)c1 (relative stereo)	3.9
COc1ccc(/C(C)=N/NC(=O)[C@@H]2C[C@H]2c2ccccc2)cc1 (relative stereo)	4
COc1cccc(/C(C)=N/NC(=O)C2CC2)c1	> 50000
C/C(=N\NC(=O)[C@@H]1C[C@H]1c1ccccc1)c1cccc([N+](=O)[O-])c1 (relative stereo)	250
C/C(=N\NC(=O)[C@@H]1C[C@H]1c1ccc(C(C)(C)C)cc1)c1ccccc1 (relative stereo)	15
C/C(=N\NC(=O)[C@@H]1C[C@H]1c1ccccc1)c1ccc(F)cc1 (relative stereo)	52
C/C(=N\NC(=O)[C@@H]1C[C@H]1c1ccc(C(C)(C)C)cc1)c1ccc(Cl)cc1 (relative stereo)	6.6
C/C(=N\NC(=O)[C@@H]1C[C@H]1c1ccc(C(C)(C)C)cc1)c1cccc(NC(=O)c2ccccc2F)c1 (relative stereo)	770
COc1ccc(/C(C)=N/NC(=O)[C@@H]2C[C@H]2c2ccccc2)cc1OC (relative stereo)	450
C/C(=N\NC(=O)[C@@H]1C[C@H]1c1ccccc1)c1cccc(O)c1 (relative stereo)	94
C/C(=N\NC(=O)[C@@H]1C[C@H]1c1ccccc1)c1ccccc1 (relative stereo)	47
C/C(=N\NC(=O)[C@@H]1C[C@H]1c1ccccc1)c1ccc(Br)cc1 (relative stereo)	470
C/C(=N\NC(=O)[C@@H]1C[C@H]1c1ccccc1)c1ccc(-c2ccccc2)cc1 (relative stereo)	1.3
C/C(=N\NC(=O)[C@@H]1C[C@H]1c1ccccc1)c1cccc(NC(=O)c2ccccc2F)c1 (relative stereo)	9100
